Experiments:
[1] = biological target: Cyclin-dependent kinase 2/cyclin A (Homo sapiens) (UniProt P24941+P20248+P78396); test: Inhibition of recombinant CDK2/cyclin A (unknown origin) assessed as residual activity using [gamma-33P]ATP as substrate at 1 uM; format: protein-complex assay
Outline: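 CDK2/cyclin A included in the radiometric panel at 1 µM in duplicate. Reactions started with [γ-33P]ATP (800 cpm/pmol) at 5, 20 or 50 µM, at or below the enzyme's ATP Km. Stopped with phosphoric acid, spotted onto P81 filters; result given as residual kinase activity.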

[2] = biological target: Dual specificity mitogen-activated protein kinase kinase 1 (Homo sapiens) (UniProt Q02750); test: Inhibition of recombinant MKK1 (unknown origin) assessed as residual activity using [gamma-33P]ATP as substrate at 1 uM
Outline: (§1)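 Selectivity panel run under previously published conditions. Screened at 1 μM in duplicate. Reactions started with [γ-33P]ATP (800 cpm/pmol) at 5, 20 or 50 μM, chosen to be at or below each enzyme's ATP Km. Stopped with phosphoric acid, spotted onto P81 filters. Result expressed as residual kinase activity.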

[3] = biological target: Mitogen-activated protein kinase kinase kinase kinase 2 (Homo sapiens) (UniProt Q12851); test: Inhibition of recombinant GCK (unknown origin) assessed as residual activity using [gamma-33P]ATP as substrate at 1 uM
Mitogen-activated protein kinase kinase kinase kinase 2 (Homo sapiens), sequence (Q12851 whole entry): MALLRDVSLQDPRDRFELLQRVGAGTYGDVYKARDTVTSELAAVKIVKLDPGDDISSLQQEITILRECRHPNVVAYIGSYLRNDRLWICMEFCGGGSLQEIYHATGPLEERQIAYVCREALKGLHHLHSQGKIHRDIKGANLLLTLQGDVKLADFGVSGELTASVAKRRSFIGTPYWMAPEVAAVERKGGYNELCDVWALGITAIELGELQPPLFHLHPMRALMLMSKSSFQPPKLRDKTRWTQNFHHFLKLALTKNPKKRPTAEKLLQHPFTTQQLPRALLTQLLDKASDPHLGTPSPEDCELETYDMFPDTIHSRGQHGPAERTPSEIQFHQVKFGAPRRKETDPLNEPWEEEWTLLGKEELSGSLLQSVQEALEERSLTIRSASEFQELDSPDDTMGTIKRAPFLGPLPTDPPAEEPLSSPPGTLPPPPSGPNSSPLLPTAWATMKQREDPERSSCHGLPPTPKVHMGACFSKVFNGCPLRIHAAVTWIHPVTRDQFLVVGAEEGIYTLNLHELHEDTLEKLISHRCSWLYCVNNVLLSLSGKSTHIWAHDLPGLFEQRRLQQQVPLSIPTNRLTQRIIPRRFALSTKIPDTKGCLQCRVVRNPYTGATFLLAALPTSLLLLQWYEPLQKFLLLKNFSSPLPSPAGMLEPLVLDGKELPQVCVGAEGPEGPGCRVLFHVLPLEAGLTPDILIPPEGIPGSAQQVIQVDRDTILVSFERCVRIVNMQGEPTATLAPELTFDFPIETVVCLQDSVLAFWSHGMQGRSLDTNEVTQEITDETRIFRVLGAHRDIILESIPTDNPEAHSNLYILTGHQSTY
Outline: (§2)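 Recombinant kinase panel screened at 1 µM in duplicate. Reactions started with [γ-33P]ATP (800 cpm/pmol) at 5, 20 or 50 µM, chosen to sit at or below each enzyme's ATP Km. Stopped with phosphoric acid and spotted onto P81 filters. Result given as residual kinase activity.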

[4] = biological target: Mitogen-activated protein kinase 9 (Homo sapiens) (UniProt P45984); test: Inhibition of recombinant JNK2 (unknown origin) assessed as residual activity using [gamma-33P]ATP as substrate at 1 uM; outline: as §1
[5] = biological target: Homeodomain-interacting protein kinase 1 (Homo sapiens) (UniProt Q86Z02); test: Inhibition of recombinant HIPK1 (unknown origin) assessed as residual activity using [gamma-33P]ATP as substrate at 1 uM; outline: as §2
[6] = biological target: Serine/threonine-protein kinase Nek6 (Homo sapiens) (UniProt Q9HC98); test: Inhibition of recombinant NEK6 (unknown origin) assessed as residual activity using [gamma-33P]ATP as substrate at 1 uM; outline: as §1
Serine/threonine-protein kinase Nek6 (Homo sapiens), sequence (Q9HC98 whole entry): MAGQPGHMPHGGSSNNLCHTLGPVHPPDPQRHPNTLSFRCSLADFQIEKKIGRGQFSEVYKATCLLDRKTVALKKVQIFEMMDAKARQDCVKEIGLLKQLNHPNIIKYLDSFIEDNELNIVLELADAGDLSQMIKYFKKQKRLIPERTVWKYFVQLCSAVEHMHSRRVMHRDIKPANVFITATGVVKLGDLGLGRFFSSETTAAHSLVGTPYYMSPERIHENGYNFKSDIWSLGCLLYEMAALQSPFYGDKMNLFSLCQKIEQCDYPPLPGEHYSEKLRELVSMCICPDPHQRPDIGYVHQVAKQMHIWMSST

[7] = biological target: Ephrin type-A receptor 4 (Homo sapiens) (UniProt P54764); test: Inhibition of recombinant EPH-A4 (unknown origin) assessed as residual activity using [gamma-33P]ATP as substrate at 1 uM; outline: as §2
[8] = biological target: Ephrin type-B receptor 1 (Homo sapiens) (UniProt P54762); test: Inhibition of recombinant EPH-B1 (unknown origin) assessed as residual activity using [gamma-33P]ATP as substrate at 1 uM; outline: as §2
Ephrin type-B receptor 1 (Homo sapiens), sequence (P54762 whole entry): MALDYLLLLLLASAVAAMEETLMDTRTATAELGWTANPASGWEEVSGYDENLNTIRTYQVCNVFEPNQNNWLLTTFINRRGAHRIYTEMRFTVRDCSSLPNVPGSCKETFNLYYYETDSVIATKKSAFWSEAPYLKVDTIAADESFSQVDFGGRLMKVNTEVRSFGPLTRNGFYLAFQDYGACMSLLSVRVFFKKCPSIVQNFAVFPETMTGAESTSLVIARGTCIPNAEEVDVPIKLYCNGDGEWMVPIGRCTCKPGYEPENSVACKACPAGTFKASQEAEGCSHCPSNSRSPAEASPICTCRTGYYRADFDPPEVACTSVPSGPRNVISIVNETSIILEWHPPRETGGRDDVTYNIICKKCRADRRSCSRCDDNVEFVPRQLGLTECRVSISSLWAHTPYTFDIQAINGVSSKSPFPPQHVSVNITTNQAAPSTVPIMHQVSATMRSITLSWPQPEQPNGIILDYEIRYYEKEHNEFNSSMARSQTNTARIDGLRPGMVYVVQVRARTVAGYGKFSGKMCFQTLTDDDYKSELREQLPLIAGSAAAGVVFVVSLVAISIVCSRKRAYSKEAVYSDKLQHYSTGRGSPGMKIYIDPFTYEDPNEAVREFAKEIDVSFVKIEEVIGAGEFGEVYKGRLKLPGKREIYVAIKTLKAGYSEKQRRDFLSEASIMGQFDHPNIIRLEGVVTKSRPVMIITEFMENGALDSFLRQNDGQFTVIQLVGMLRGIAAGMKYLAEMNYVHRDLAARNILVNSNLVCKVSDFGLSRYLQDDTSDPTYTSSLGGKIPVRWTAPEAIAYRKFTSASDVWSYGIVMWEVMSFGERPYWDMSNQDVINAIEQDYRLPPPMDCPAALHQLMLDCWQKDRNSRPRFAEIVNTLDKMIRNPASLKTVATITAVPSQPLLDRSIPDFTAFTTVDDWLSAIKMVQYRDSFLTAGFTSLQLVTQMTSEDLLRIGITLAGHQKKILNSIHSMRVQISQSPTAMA

[9] = biological target: Serine/threonine-protein kinase D1 (Homo sapiens) (UniProt Q15139); test: Inhibition of recombinant PKD1 (unknown origin) assessed as residual activity using [gamma-33P]ATP as substrate at 1 uM; outline: as §1
Serine/threonine-protein kinase D1 (Homo sapiens), sequence (Q15139 whole entry): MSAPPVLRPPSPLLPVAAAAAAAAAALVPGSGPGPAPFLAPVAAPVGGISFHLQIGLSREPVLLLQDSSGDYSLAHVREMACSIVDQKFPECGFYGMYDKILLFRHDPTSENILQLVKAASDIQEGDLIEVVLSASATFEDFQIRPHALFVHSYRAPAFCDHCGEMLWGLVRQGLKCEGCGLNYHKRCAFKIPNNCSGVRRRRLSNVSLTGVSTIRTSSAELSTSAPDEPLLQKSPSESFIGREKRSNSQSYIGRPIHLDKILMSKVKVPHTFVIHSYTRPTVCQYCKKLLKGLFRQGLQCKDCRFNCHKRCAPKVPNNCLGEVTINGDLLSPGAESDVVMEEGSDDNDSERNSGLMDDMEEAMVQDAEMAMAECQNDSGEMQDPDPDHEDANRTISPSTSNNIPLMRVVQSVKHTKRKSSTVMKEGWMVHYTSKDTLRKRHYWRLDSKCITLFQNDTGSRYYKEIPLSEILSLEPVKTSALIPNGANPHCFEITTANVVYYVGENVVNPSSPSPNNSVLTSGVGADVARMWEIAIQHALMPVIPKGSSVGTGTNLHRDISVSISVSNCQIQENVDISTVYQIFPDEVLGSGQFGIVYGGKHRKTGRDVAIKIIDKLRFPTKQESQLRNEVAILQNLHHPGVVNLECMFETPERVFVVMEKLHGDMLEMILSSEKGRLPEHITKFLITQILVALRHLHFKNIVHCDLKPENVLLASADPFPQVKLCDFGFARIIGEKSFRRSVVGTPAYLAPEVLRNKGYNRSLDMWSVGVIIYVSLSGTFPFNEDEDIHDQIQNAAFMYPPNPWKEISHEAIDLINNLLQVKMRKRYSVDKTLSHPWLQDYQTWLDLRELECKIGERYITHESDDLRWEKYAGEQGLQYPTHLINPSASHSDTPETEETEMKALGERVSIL

[10] = biological target: Insulin receptor-related protein (Homo sapiens) (UniProt P14616); test: Inhibition of recombinant IRR (unknown origin) assessed as residual activity using [gamma-33P]ATP as substrate at 1 uM; outline: as §2
[11] = biological target: Proto-oncogene tyrosine-protein kinase Src (Homo sapiens) (UniProt P12931); test: Inhibition of recombinant SRC (unknown origin) assessed as residual activity using [gamma-33P]ATP as substrate at 1 uM
Proto-oncogene tyrosine-protein kinase Src (Homo sapiens), sequence (P12931 2-536 limits assumed): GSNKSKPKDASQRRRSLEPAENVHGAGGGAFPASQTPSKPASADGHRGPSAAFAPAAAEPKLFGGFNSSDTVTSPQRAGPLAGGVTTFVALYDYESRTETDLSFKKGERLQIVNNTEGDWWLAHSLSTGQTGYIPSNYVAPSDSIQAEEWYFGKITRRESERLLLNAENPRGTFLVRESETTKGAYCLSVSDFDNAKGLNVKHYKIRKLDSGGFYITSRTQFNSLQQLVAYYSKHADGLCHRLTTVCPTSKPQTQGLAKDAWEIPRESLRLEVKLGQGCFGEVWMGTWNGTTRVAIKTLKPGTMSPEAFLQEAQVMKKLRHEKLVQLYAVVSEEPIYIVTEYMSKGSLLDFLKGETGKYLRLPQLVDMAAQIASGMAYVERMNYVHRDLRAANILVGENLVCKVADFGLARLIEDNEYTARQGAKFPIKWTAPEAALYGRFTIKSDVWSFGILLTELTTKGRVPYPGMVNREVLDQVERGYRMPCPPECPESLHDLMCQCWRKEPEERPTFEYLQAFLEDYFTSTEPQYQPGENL
Outline: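 Kinase panel screen with each compound at 1 µM, in duplicate. Reactions were started with [γ-33P]ATP (800 cpm/pmol) at 5, 20 or 50 µM, chosen per enzyme to be at or below its ATP Km. Reactions were stopped with phosphoric acid and spotted onto P81 filters. Results are given as residual kinase activity.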

[12] = biological target: Serine/threonine-protein kinase PAK 4 (Homo sapiens) (UniProt O96013); test: Inhibition of recombinant PAK4 (unknown origin) assessed as residual activity using [gamma-33P]ATP as substrate at 1 uM; outline: as §1
[13] = biological target: RAC-beta serine/threonine-protein kinase (Homo sapiens) (UniProt P31751); test: Inhibition of recombinant PKB beta (unknown origin) assessed as residual activity using [gamma-33P]ATP as substrate at 1 uM; outline: as §1
RAC-beta serine/threonine-protein kinase (Homo sapiens), sequence (P31751 whole entry): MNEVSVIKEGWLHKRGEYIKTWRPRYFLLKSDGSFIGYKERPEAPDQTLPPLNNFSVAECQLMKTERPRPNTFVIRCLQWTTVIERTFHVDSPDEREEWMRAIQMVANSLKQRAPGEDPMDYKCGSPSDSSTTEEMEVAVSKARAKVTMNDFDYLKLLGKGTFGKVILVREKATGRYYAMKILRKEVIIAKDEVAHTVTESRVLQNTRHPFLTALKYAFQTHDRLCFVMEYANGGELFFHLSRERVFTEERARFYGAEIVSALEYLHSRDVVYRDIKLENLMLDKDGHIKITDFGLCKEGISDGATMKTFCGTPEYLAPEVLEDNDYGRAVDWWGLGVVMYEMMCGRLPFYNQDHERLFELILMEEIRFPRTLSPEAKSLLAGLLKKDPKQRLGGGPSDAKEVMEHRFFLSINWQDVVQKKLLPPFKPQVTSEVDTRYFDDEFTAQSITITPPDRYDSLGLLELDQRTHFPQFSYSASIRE

[14] = biological target: Ephrin type-B receptor 4 (Homo sapiens) (UniProt P54760); test: Inhibition of recombinant EPH-B4 (unknown origin) assessed as residual activity using [gamma-33P]ATP as substrate at 1 uM; outline: as §2
[15] = biological target: Serine/threonine-protein kinase MARK1 (Homo sapiens) (UniProt Q9P0L2); test: Inhibition of recombinant MARK1 (unknown origin) assessed as residual activity using [gamma-33P]ATP as substrate at 1 uM; outline: as §1
[16] = biological target: Mitogen-activated protein kinase kinase kinase 1 (Homo sapiens) (UniProt Q13233); test: Inhibition of recombinant MEKK1 (unknown origin) assessed as residual activity using [gamma-33P]ATP as substrate at 1 uM; outline: as §1
[17] = biological target: MAP kinase-activated protein kinase 5 (Homo sapiens) (UniProt Q8IW41); test: Inhibition of recombinant PRAK (unknown origin) assessed as residual activity using [gamma-33P]ATP as substrate at 1 uM; outline: as §1
MAP kinase-activated protein kinase 5 (Homo sapiens), sequence (Q8IW41 whole entry): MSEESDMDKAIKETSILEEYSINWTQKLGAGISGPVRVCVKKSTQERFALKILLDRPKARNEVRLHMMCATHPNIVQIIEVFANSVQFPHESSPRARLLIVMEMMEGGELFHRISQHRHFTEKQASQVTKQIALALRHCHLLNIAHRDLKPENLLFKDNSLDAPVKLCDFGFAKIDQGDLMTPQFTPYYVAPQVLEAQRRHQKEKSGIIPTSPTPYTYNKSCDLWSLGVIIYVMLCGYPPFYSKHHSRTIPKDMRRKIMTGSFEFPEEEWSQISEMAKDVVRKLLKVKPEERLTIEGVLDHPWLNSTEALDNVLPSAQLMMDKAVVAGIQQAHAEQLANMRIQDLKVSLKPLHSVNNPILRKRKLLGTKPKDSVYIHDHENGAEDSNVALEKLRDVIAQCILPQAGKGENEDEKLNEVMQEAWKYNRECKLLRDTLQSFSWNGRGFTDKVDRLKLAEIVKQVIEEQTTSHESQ

[18] = biological target: NUAK family SNF1-like kinase 1 (Homo sapiens) (UniProt O60285); test: Inhibition of recombinant NUAK1 (unknown origin) assessed as residual activity using [gamma-33P]ATP as substrate at 1 uM; outline: as §1
[19] = biological target: Mitogen-activated protein kinase 10 (Homo sapiens) (UniProt P53779); test: Inhibition of recombinant JNK3 (unknown origin) assessed as residual activity using [gamma-33P]ATP as substrate at 1 uM; outline: as §1
Mitogen-activated protein kinase 10 (Homo sapiens), sequence (P53779 whole entry): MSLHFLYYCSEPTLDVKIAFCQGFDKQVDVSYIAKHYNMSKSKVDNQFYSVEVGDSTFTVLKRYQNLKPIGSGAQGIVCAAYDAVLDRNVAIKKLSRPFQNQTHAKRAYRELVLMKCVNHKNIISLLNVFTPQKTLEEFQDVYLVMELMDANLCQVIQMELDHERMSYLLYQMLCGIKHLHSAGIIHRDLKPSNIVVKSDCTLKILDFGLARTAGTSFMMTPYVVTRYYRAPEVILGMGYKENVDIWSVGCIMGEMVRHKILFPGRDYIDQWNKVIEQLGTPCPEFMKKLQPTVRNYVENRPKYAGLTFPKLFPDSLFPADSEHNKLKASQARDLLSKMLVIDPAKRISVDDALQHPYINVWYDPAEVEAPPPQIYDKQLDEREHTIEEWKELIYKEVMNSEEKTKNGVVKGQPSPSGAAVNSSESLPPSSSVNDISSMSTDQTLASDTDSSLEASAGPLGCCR

[20] = biological target: Death-associated protein kinase 1 (Homo sapiens) (UniProt P53355); test: Inhibition of recombinant DAPK1 (unknown origin) assessed as residual activity using [gamma-33P]ATP as substrate at 1 uM; outline: as §2
[21] = biological target: Cyclin-dependent kinase 1/cyclin B1 (Homo sapiens) (UniProt P06493+P14635); test: Ratio of roscovitine IC50 to compound IC50 for recombinant CDK1/cyclin B (unknown origin); format: protein-complex assay
MCF7 = test: Ratio of roscovitine IC50 to compound IC50 for human MCF7 cells after 72 hrs by calcien AM dye based fluorescence analysis; format: functional
[22] = biological target: Cyclin-dependent kinase 2/cyclin E1 (Homo sapiens) (UniProt P24864+P24941); test: Ratio of roscovitine IC50 to compound IC50 for recombinant CDK2/cyclin E (unknown origin); format: protein-complex assay

| SMILES | Activity [1] [%] | Activity [2] [%] | Activity [3] [%] | Activity [4] [%] | Activity [5] [%] | Activity [6] [%] | Activity [7] [%] | Activity [8] [%] | Activity [9] [%] | Activity [10] [%] | Activity [11] [%] | Activity [12] [%] | Activity [13] [%] | Activity [14] [%] | Activity [15] [%] | Activity [16] [%] | Activity [17] [%] | Activity [18] [%] | Activity [19] [%] | Activity [20] [%] | other results |
| --- | --- | --- | --- | --- | --- | --- | --- | --- | --- | --- | --- | --- | --- | --- | --- | --- | --- | --- | --- | --- | --- |
| CC[C@H](CO)Nc1nc(NC(=N)N)c2ncn(C(C)C)c2n1 | 5 | 41 | 15 | 85 | 15 | 95 | 22 | 8 | 17 | 19 | 22 | 15 | 111 | 6 | 31 | 91 | 76 | 8 | 96 | 54 | – |
| CC[C@@H](CO)Nc1nc(NC(=N)N)c2ncn(C(C)C)c2n1 | 7 | 28 | 10 | 73 | 11 | 85 | 41 | 7 | 18 | 16 | 6 | 12 | 103 | 6 | 39 | 96 | 74 | 7 | 80 | 36 | Ratio IC50 [21]: 2.7; Ratio IC50 (MCF7): >10; Ratio IC50 [22]: 4.6 |

— ChEMBL document CHEMBL2331324, “Synthesis and biological evaluation of guanidino analogues of roscovitine” (Eur J Med Chem, 2013)
